Assay results: ChEMBL document CHEMBL4190349, “Synthesis and 2D-QSAR studies of neolignan-based diaryl-tetrahydrofuran and -furan analogues with remarkable activity against Trypanosoma cruzi and assessment of the trypanothione reductase activity” (Eur J Med Chem, 2017)
Active and inactive are the calls of the source. The rule behind the calls is not given here.

Key:
Trypanosoma cruzi [1] = assay: Growth inhibition of Trypanosoma cruzi amastigotes at 20 ug/ml; type: functional; details: read-out: GI
Trypanosoma cruzi [2] = assay: Antitrypanosomal activity against Trypanosoma cruzi Tulahuen trypomastigotes expressing beta-galactosidase gene incubated for 4 days by beta-galactosidase mediated CPRG substrate hydrolysis assay; type: functional, organism-based; details: 96 h
Outline: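 Tulahuen lacZ (β-galactosidase-expressing) cell-derived trypomastigotes, 5×10^5 per well, exposed 4 days at 37°C to serial concentrations 500 to 3.75 µM. Then PBS with 0.5% Triton X-100 and 100 µM CPRG was added, followed by 4 h at 37°C. Absorbance at 570 nm reflects viability. Run in duplicate. EC50 comes from dose-response curves.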

Trypanosoma cruzi [3] = assay: Antitrypanosomal activity against Trypanosoma cruzi Y trypomastigotes; type: functional, organism-based
Outline: (§1)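 Y strain trypomastigotes plated at 1×10^6 parasites/mL and exposed to serial concentrations of 500 to 3.75 µM. After 24 h, parasites were removed and counted in a Neubauer chamber. EC50 comes from dose-response curves.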

[4] = Cytotoxicity in C57BL/6 mouse spleen cells assessed as reduction in cell viability up to 250 uM incubated for 24 hrs by propidium iodide staining based flow cytometry
Outline: (§2)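 Spleen cells from C57BL/6 mice, after red-cell lysis with Tris–NH4Cl, in RPMI with 5% FBS, seeded at 6.5×10^6/mL. Exposed 24 h at 37°C to 250 to 1.50 µM. Stained with 10 µg/mL propidium iodide and read by flow cytometry. 1% Tween 20 was the death control. Run in triplicate.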

[5] = Cytotoxicity in C57BL/6 mouse spleen cells assessed as reduction in cell viability incubated for 24 hrs by propidium iodide staining based flow cytometry; outline: as §2
[6] = Selectivity index, ratio of CC50 for cytotoxicity in C57BL/6 spleen cells to EC50 for Antitrypanosomal activity against Trypanosoma cruzi Tulahuen trypomastigotes; type: toxicity, cell-based; details: C57BL/6, mouse, read-out: Ratio CC50/EC50
Trypanosoma cruzi [7] = assay: Antitrypanosomal activity against Trypanosoma cruzi Y trypomastigotes assessed as induction of parasite lysis; type: functional, organism-based; outline: as §1
Trypanosoma cruzi [8] = assay: Antitrypanosomal activity against Trypanosoma cruzi; type: functional, organism-based
Trypanosoma cruzi [9] = assay: Antitrypanosomal activity against Trypanosoma cruzi Tulahuen amastigotes expressing beta-galactosidase gene infected in LLC-MK2 cells incubated for 4 days after 4 hrs post infection by beta-galactosidase mediated CPRG substrate hydrolysis assay; type: functional, organism-based; details: in the assay text read “24 hrs post infection” for “4 hrs post infection”
Outline: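 LLC-MK2 cells in phenol-red-free RPMI 1640 with 5% FBS, seeded at 2×10^4 cells/mL for 24 h. Infected with Tulahuen lacZ trypomastigotes (3:1 parasite:cell) at 37°C and washed at 4 h. Compounds (500 to 0.24 µM) added 24 h post-infection for 4 days at 37°C. After washing, Triton X-100/100 µM CPRG lysis, 4 h at 37°C, A570. Untreated infected wells were controls.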

Trypanothione reductase = Trypanothione reductase (Trypanosoma cruzi, UniProt P28593); assay: (§3) Inhibition of Trypanosoma cruzi trypanothione reductase expressed in Escherichia coli BL21 (DE3) pre-incubated for 30 mins using TS2 substrate in presence of NADPH by colorimetric microplate assay
Outline: (§4)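 Recombinant T. cruzi TR expressed in E. coli BL21DE3 and affinity-purified. Assay: TcTR 5 m-unit, 40 mM HEPES pH 7.5, 0.15 mM NADPH, 1 mM EDTA, 1 µM TS2, compounds in DMSO (final 1% DMSO control). Pre-incubated 30 min at 27°C, then DTNB added, and A412 read every 5 min for 30 min.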

[10] = biological target: Trypanothione reductase (Trypanosoma cruzi) (UniProt P28593); assay: as §3; outline: as §4
Chain of Trypanothione reductase (Trypanosoma cruzi) (P28593 whole entry, looked up): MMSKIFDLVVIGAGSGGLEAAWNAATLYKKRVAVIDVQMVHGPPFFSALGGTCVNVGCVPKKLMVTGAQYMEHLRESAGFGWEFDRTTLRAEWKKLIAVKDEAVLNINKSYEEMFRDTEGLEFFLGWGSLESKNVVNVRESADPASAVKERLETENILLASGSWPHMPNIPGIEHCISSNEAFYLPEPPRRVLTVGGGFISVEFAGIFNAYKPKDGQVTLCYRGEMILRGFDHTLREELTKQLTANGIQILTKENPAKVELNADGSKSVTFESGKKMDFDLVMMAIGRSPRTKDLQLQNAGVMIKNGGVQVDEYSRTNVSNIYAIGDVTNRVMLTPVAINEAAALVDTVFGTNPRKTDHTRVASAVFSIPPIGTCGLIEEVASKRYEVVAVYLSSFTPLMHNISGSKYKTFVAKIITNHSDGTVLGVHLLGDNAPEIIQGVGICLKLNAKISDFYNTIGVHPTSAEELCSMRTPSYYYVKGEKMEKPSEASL

Chain of Trypanothione reductase (P28593 whole entry): as the sequence (P28593 whole entry, looked up) above

SMILES | EC50 (Trypanosoma cruzi [2]) | IC50 (Trypanosoma cruzi [2]) | Activity [4] | other results
NS(=O)(=O)c1ccc(-c2ccco2)cc1 |  |  |  | inhibition of growth at 20 µg/mL (Trypanosoma cruzi [1]): 70%
COc1ccc(C(=O)CCC(=O)c2ccccc2)c(OC)c1 | 7.79 µM | 7.8 µM | Non-Toxic | EC50 (Trypanosoma cruzi [3]): 1.76 µM
COc1cc(-c2ccc(-c3ccccc3)o2)cc(OC)c1OC | 29.1 µM | 29.1 µM | Non-Toxic | 
COc1cc(C(=O)CCC(=O)c2ccccc2)cc(OC)c1OC | 36.9 µM | 36.9 µM | Non-Toxic | 
COc1cc([C@@H]2O[C@@H](c3cc(OC)c(OCc4ccccc4)c(OC)c3)C(CO)=C2C)cc(OC)c1OC |  |  |  | EC50 (Trypanosoma cruzi [8]): 1.5 µM
COc1ccc(C2CCC(c3ccccc3)O2)cc1 (stereo unspecified) | 9.07 µM | 9.08 µM | Non-Toxic | 
COc1cccc(C(O)C#CC(O)c2ccccc2)c1 (stereo unspecified) | 39.1 µM | 39.1 µM | Non-Toxic | 
OC(CCC(O)c1ccccc1)c1ccccc1 (stereo unspecified) | 33.2 µM | 33.2 µM |  | CC50 at 24 h [5]: 166 µM; selectivity ratio [6]: 5
COc1ccc(-c2ccc(-c3ccccc3)o2)cc1 | 4.75 µM | 4.75 µM | Non-Toxic | EC50 (Trypanosoma cruzi [9]): 127 µM; IC50 (Trypanothione reductase): 7.4 µM; EC50 (Trypanosoma cruzi [3]): 19.2 µM
COc1ccc(C(O)C#CC(O)c2ccccc2)cc1 (stereo unspecified) | 14 µM | 14 µM | Non-Toxic | 
COc1cccc(C2CCC(c3ccccc3)O2)c1 (stereo unspecified) | 2.29 µM | 2.29 µM | Non-Toxic | EC50 (Trypanosoma cruzi [9]): 126 µM; EC50 (Trypanosoma cruzi [3]): 34.2 µM
O=C(Cn1ccnc1[N+](=O)[O-])NCc1ccccc1 [BENZNIDAZOLE] | 1.65 µM |  |  | EC50 (Trypanosoma cruzi [3]): 0.04 µM
COc1cc(C(O)C#CC(O)c2ccccc2)cc(OC)c1OC (stereo unspecified) | 4.88 µM | 4.88 µM | Non-Toxic | EC50 (Trypanosoma cruzi [3]): 97.1 µM
COc1ccc(C(O)CCC(O)c2ccccc2)cc1OC (stereo unspecified) | 83.1 µM | 83.2 µM | Non-Toxic | 
COc1ccc(-c2ccc(-c3ccc(OC)c(OC)c3)o2)cc1OC |  |  |  | inhibition of growth at 20 µg/mL (Trypanosoma cruzi [1]): 65%
COc1ccc(C2CCC(c3ccccc3)O2)cc1OC (stereo unspecified) | 24.6 µM | 24.6 µM | Non-Toxic | 
COc1ccc(-c2ccc(-c3ccccc3)o2)c(OC)c1 | 1.12 µM | 1.12 µM | Non-Toxic | EC50 (Trypanosoma cruzi [9]): 19 µM; IC50 (Trypanothione reductase): 17.7 µM; EC50 (Trypanosoma cruzi [3]): 35.9 µM
COc1ccc(C(O)CCC(O)c2ccccc2)cc1 (stereo unspecified) | 68.1 µM | 68.1 µM | Non-Toxic | 
COc1cc(OC)cc(-c2ccc(-c3ccccc3)o2)c1 | 0.01 µM |  | Non-Toxic | EC50 (Trypanosoma cruzi [9]): 133 µM; inhibition [10]: inactive; EC50 (Trypanosoma cruzi [3]): 4.08 µM

The remaining molecules from weak to strong by EC50 (Trypanosoma cruzi [2]), led by results:

EC50 (Trypanosoma cruzi [2]) | IC50 (Trypanosoma cruzi [2]) | SMILES | Activity [4] | other results
199 µM | 199 µM | O=C(CCC(=O)c1ccccc1)c1ccccc1 |  | CC50 at 24 h [5]: 220 µM; selectivity ratio [6]: 1.1
193 µM | 193 µM | COc1cccc(C(O)CCC(O)c2ccccc2)c1 (stereo unspecified) | Non-Toxic | 
77.5 µM | 77.4 µM | COc1cc(C(O)CCC(O)c2ccccc2)cc(OC)c1OC (stereo unspecified) |  | CC50 at 24 h [5]: 115 µM; selectivity ratio [6]: 1.5
67.6 µM | 67.6 µM | COc1cc(OC)cc(C(O)CCC(O)c2ccccc2)c1 (stereo unspecified) | Non-Toxic | 
37.9 µM | 37.8 µM | COc1ccc(C(O)C#CC(O)c2ccccc2)c(OC)c1 (stereo unspecified) | Non-Toxic | 
37.3 µM | 37.3 µM | c1ccc(C2CCC(c3ccccc3)O2)cc1 (stereo unspecified) | Non-Toxic | 
36 µM | 36 µM | COc1ccc(C(=O)CCC(=O)c2ccccc2)cc1OC | Non-Toxic | 
28.6 µM |  | COc1cc([C@@H]2O[C@@H](c3cc(OC)c(OC)c(OC)c3)[C@H](C)[C@H]2C)cc(OC)c1OC [GRANDISIN] |  | EC50 (Trypanosoma cruzi [7]): 3.7 µM
26.2 µM | 26.2 µM | COc1cc(C2CCC(c3ccccc3)O2)cc(OC)c1OC (stereo unspecified) | Non-Toxic | 
21 µM | 21 µM | c1ccc(-c2ccc(-c3ccccc3)o2)cc1 |  | CC50 at 24 h [5]: 194 µM; selectivity ratio [6]: 9.2
19.9 µM | 19.9 µM | COc1ccc(C(O)CCC(O)c2ccccc2)c(OC)c1 (stereo unspecified) |  | CC50 at 24 h [5]: 236 µM; selectivity ratio [6]: 11.9
18.7 µM | 18.7 µM | OC(C#CC(O)c1ccccc1)c1ccccc1 (stereo unspecified) | Non-Toxic | 
18.3 µM | 18.3 µM | COc1cccc(C(=O)CCC(=O)c2ccccc2)c1 | Non-Toxic | 
15.9 µM | 15.9 µM | COc1ccc(C(=O)CCC(=O)c2ccccc2)cc1 | Non-Toxic | 
12.1 µM | 12.1 µM | COc1cc(OC)cc(C2CCC(c3ccccc3)O2)c1 (stereo unspecified) | Non-Toxic | 
8.98 µM | 8.97 µM | COc1ccc(C(O)C#CC(O)c2ccccc2)cc1OC (stereo unspecified) | Non-Toxic | 
4.98 µM | 4.98 µM | COc1cc(OC)cc(C(O)C#CC(O)c2ccccc2)c1 (stereo unspecified) |  | CC50 at 24 h [5]: 78.6 µM; selectivity ratio [6]: 15.8
3.34 µM | 3.34 µM | COc1cccc(-c2ccc(-c3ccccc3)o2)c1 | Non-Toxic | EC50 (Trypanosoma cruzi [9]): 126 µM; IC50 (Trypanothione reductase): 8.9 µM; EC50 (Trypanosoma cruzi [3]): 34.2 µM
2.67 µM |  | COc1ccc([C@H]2O[C@@H](c3ccc(OC)c(OC)c3)[C@H](C)[C@H]2C)cc1OC [VERAGUENSIN] |  | EC50 (Trypanosoma cruzi [7]): 2.3 µM
1.69 µM | 1.69 µM | COc1cc(OC)cc(C(=O)CCC(=O)c2ccccc2)c1 | Non-Toxic | EC50 (Trypanosoma cruzi [3]): 15.9 µM
1.34 µM | 1.34 µM | COc1ccc(-c2ccc(-c3ccccc3)o2)cc1OC | Non-Toxic | EC50 (Trypanosoma cruzi [9]): 126 µM; IC50 (Trypanothione reductase): 19.2 µM; EC50 (Trypanosoma cruzi [3]): 32.6 µM
0.75 µM | 0.75 µM | COc1ccc(C2CCC(c3ccccc3)O2)c(OC)c1 (stereo unspecified) | Non-Toxic | EC50 (Trypanosoma cruzi [9]): 19.8 µM; EC50 (Trypanosoma cruzi [3]): 1.05 µM
